# Laboratory results taken from the array DNA melting data of Ke et al. (doi:10.1101/2024.01.08.574731).
# Tests used:
# [1] = folding enthalpy; higher = less favourable; fluorescence melt of hairpins on a sequencing array, two-state fit; settings: sodium 0.088 M
# Procedure, shortened: (§1)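 In 50 mM Na-HEPES pH 8.0 containing 25 mM NaCl, hairpins from the library on a sequenced MiSeq flow cell were imaged for Cy3 fluorescence at 2.5 °C steps up to 60 °C, with Cy3 and quencher oligos annealed. After normalisation to pre-quench Cy3 and to control constructs, two-state fits with bootstrapping gave melting temperature and folding enthalpy. Four replicates were combined by inverse-variance weighting, and fitted temperatures were shifted up by 9.35 °C to match UV melts.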
# [2] = melting temperature; fluorescence melt of hairpins on a sequencing array, two-state fit, raised by 9.35 °C to match UV melts; settings: sodium 0.088 M
# Procedure, shortened: as §1
sequence,measurement,setting,value
GTCCGGCCGAAAGGCGAC (((..(((....)))))),folding enthalpy,[1],-12.8 kcal/mol
same,Tm,[2],41.7 °C
GATCTATACCTAGATC ((((((....)))))),folding enthalpy,[1],-34.7 kcal/mol
same,Tm,[2],43.2 °C
GCGCAGTCGAAAGACCGC (((..(((....)))))),folding enthalpy,[1],-26.1 kcal/mol
same,Tm,[2],52.8 °C
GATCGCAAGAGCGATC ((((((....)))))),folding enthalpy,[1],-34 kcal/mol
same,Tm,[2],67.8 °C
GGACTCGCGAAAGCGTCC (((..(((....)))))),folding enthalpy,[1],-13.1 kcal/mol
same,Tm,[2],39.1 °C
GATCTGCCCCAGATC ((((((...)))))),folding enthalpy,[1],-33.6 kcal/mol
same,Tm,[2],49.2 °C
GATCGGCCGCCCGATC ((((((....)))))),folding enthalpy,[1],-40.4 kcal/mol
same,Tm,[2],60.5 °C
GCGTCATCACGC ((((....)))),folding enthalpy,[1],-22.5 kcal/mol
same,Tm,[2],50.4 °C
GCCTAGCGAAAGCTTCGC ((..(((....)))..)),folding enthalpy,[1],-7.98 kcal/mol
same,Tm,[2],44.6 °C
CGCGGAACACTCCGCG ((((((....)))))),folding enthalpy,[1],-34.8 kcal/mol
same,Tm,[2],63.3 °C
GATCGACCATTCGATC ((((((....)))))),folding enthalpy,[1],-39.6 kcal/mol
same,Tm,[2],50.1 °C
GGTGCCGAAAGGCACACC ((((((....)))..))),folding enthalpy,[1],-6.62 kcal/mol
same,Tm,[2],58 °C
GGCTCACGAAAGTGCGCC (((.(((....))).))),folding enthalpy,[1],-50.9 kcal/mol
same,Tm,[2],58.4 °C
GCACCCGAAAGGGGGTGC ((((((....)))..))),folding enthalpy,[1],-21 kcal/mol
same,Tm,[2],66.8 °C
GATCGAGGGTCGATC ((((((...)))))),folding enthalpy,[1],-32.3 kcal/mol
same,Tm,[2],51 °C
GGACCAGCGAAAGCTTCC (((..(((....)))))),folding enthalpy,[1],-10.3 kcal/mol
same,Tm,[2],25.2 °C
GAGCGTGGAAACACGCCC (.(((((....))))).),folding enthalpy,[1],-7.9 kcal/mol
same,Tm,[2],47.9 °C
GATCGGGGAAACCTGATC ((((.((....)).)))),folding enthalpy,[1],-43.8 kcal/mol
same,Tm,[2],49.2 °C
GCTTTTGGAAACGAAAGC (((((.(....).))))),folding enthalpy,[1],-39 kcal/mol
same,Tm,[2],47.2 °C
GATCATGTGTATGATC ((((((....)))))),folding enthalpy,[1],-41.9 kcal/mol
same,Tm,[2],48.4 °C
GCATTTGGAAACAAATAC (.(((((....))))).),folding enthalpy,[1],-17.9 kcal/mol
same,Tm,[2],29.3 °C
GCTCTCGAAAGAGGGAGC ((((((....)))..))),folding enthalpy,[1],-21.8 kcal/mol
same,Tm,[2],45.5 °C
GCGAGTATTCGC ((((....)))),folding enthalpy,[1],-26.6 kcal/mol
same,Tm,[2],57.2 °C
GGCTCTTCGAAAGAAGCC (((..(((....)))))),folding enthalpy,[1],-16.3 kcal/mol
same,Tm,[2],37.6 °C
GCTATGCGAAAGCCTAGC ((((.((....)).)))),folding enthalpy,[1],-28.8 kcal/mol
same,Tm,[2],52.4 °C
GTAAGCGAAAGCTGTTAC ((((((....)))..))),folding enthalpy,[1],-9.91 kcal/mol
same,Tm,[2],32.6 °C
GTCCAGGGAAACCTGGGC (.(((((....))))).),folding enthalpy,[1],-33.1 kcal/mol
same,Tm,[2],56.5 °C
GGACATGAAAATGTCC ((((((....)))))),folding enthalpy,[1],-34.7 kcal/mol
same,Tm,[2],61.7 °C
GACCGTGGAAACGCGGTC (((((.(....).))))),folding enthalpy,[1],-40 kcal/mol
same,Tm,[2],58.6 °C
GATATCCGAAAGGACATC (((.(((....))).))),folding enthalpy,[1],-22 kcal/mol
same,Tm,[2],38.9 °C
GTAGCCCCGAAAGGGTAC (((..(((....)))))),folding enthalpy,[1],-13.1 kcal/mol
same,Tm,[2],39.1 °C
GATCCCAATGGGGATC ((((((....)))))),folding enthalpy,[1],-33.2 kcal/mol
same,Tm,[2],60.7 °C
GATCACGGAAACATGATC (((((.(....).))))),folding enthalpy,[1],-26 kcal/mol
same,Tm,[2],35.4 °C
GGGTTCGAAAGAACGCCC ((((((....)))..))),folding enthalpy,[1],-11.2 kcal/mol
same,Tm,[2],50 °C
GCAGTGCGAAAGCAACGC ((..(((....)))..)),folding enthalpy,[1],-15.1 kcal/mol
same,Tm,[2],58.7 °C
GATCTCGCATGAGATC ((((((....)))))),folding enthalpy,[1],-44.8 kcal/mol
same,Tm,[2],61.6 °C
GGGTAGGGAAACCTACCC (((((((....))))))),folding enthalpy,[1],-50.9 kcal/mol
same,Tm,[2],64 °C
GGCGGCGGAAACGCCACC ((.((((....)))).)),folding enthalpy,[1],-27.5 kcal/mol
same,Tm,[2],63.7 °C
GTACATCGAAAGATTTAC (((.(((....))).))),folding enthalpy,[1],-17.8 kcal/mol
same,Tm,[2],35 °C
GGGCCCGAAAGGGGTCCC ((((((....)))..))),folding enthalpy,[1],-14.5 kcal/mol
same,Tm,[2],66.2 °C
GATCTAGGTATAGATC ((((((....)))))),folding enthalpy,[1],-34.7 kcal/mol
same,Tm,[2],47.5 °C
GCTAGGCGAAAGCCTGGC ((.((((....)))).)),folding enthalpy,[1],-21.1 kcal/mol
same,Tm,[2],68.2 °C
GATAAAGAAATTTATC ((((((....)))))),folding enthalpy,[1],-15.9 kcal/mol
same,Tm,[2],27.6 °C
GCAGCCGAAAGGCAATGC ((((((....)))..))),folding enthalpy,[1],-17 kcal/mol
same,Tm,[2],52.1 °C
GATCAGGCGGCTGATC ((((((....)))))),folding enthalpy,[1],-47.8 kcal/mol
same,Tm,[2],53.2 °C
GGTCACGGAAACATGACC (((((.(....).))))),folding enthalpy,[1],-28.4 kcal/mol
same,Tm,[2],44.4 °C
